Experimental data as given in ChEMBL document CHEMBL1781906, “New quinolin-4-yl-1,2,3-triazoles carrying amides, sulphonamides and amidopiperazines as potential antitubercular agents” (2011).
Values after ≈ are worked out from the molar mass of the structure shown.

Key:
Assay type in all cases: functional
[1] = tested on: Mycobacterium tuberculosis; test: Antimycobacterial activity against Mycobacterium tuberculosis H37Rv ATCC 27294 assessed as inhibition of bacterial growth at 1 to 100 ug/ml after 7 days by resazurin method
Procedure, shortened: (§1)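 H37Rv was grown in Middlebrook 7H9 broth with 10% OADC, diluted to McFarland 2 in the same medium, and added to fresh medium in 96-well plates with compound. Compounds were tested at 1, 10 and 100. The dye turned pink in controls after […] at 37 °C.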

[2] = tested on: Mycolicibacterium fortuitum; test: Antimycobacterial activity against Mycobacterium fortuitum ATCC 19542 after 7 days by resazurin method; settings: ATCC 19542, 168 h
Procedure, shortened: (§2)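 MIC was determined by resazurin microplate assay. Resazurin turns from blue to pink when reduced by viable cells, and wells with no colour change were scored as inhibited. Isoniazid and rifampicin were reference drugs.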

[3] = tested on: Streptococcus pyogenes; test: Antibacterial activity against Streptococcus pyogenes after 18 to 24 hrs by serial plate dilution method
[4] = tested on: Staphylococcus aureus; test: Antibacterial activity against Staphylococcus aureus ATCC 25923 after 18 to 24 hrs by serial plate dilution method
[5] = tested on: Mycolicibacterium smegmatis; test: Antimycobacterial activity against Mycobacterium smegmatis ATCC 19420 after 7 days by resazurin method; settings: ATCC 19420, 168 h; procedure, shortened: as §2
[6] = tested on: Mycobacterium tuberculosis; test: Antimycobacterial activity against Mycobacterium tuberculosis H37Rv ATCC 27294 after 7 days by resazurin method; settings: H37Rv ATCC 27294, 168 h; procedure, shortened: as §1
[7] = tested on: Klebsiella pneumoniae; test: Antibacterial activity against Klebsiella pneumoniae after 18 to 24 hrs by […]
[8] = tested on: Pseudomonas aeruginosa; test: Antibacterial activity against Pseudomonas aeruginosa ATCC 27853 after 18 to 24 hrs by […]
[9] = tested on: Escherichia coli; test: Antibacterial activity against Escherichia coli ATCC 25922 after 18 to 24 hrs by […]

Row | SMILES | inhibition (INH) [1] | MIC [2] | MIC [3] | MIC [4] | MIC [5] | MIC [6] | MIC [7] | MIC [8] | MIC [9]
1 | COc1ccc2nc(C)cc(-n3cc(CNC(=O)C4CC4)nn3)c2c1 | 90% | 100 µg/mL (≈ 296 µM) | 0.4 µg/mL (≈ 1.19 µM) | 0.4 µg/mL (≈ 1.19 µM) | 100 µg/mL (≈ 296 µM) | 1 µg/mL (≈ 2.96 µM) | 0.2 µg/mL (≈ 0.593 µM) | 1.6 µg/mL (≈ 4.74 µM) | 0.4 µg/mL (≈ 1.19 µM)
2 | COc1ccc2nc(C)cc(-n3cc(CN4CCN(C(C)=O)CC4)nn3)c2c1 | 95% | 100 µg/mL (≈ 263 µM) | 0.2 µg/mL (≈ 0.526 µM) | 0.4 µg/mL (≈ 1.05 µM) | 10 µg/mL (≈ 26.3 µM) | 0.625 µg/mL (≈ 1.64 µM) | 0.1 µg/mL (≈ 0.263 µM) | 0.2 µg/mL (≈ 0.526 µM) | 0.1 µg/mL (≈ 0.263 µM)
3 | COc1ccc2nc(C)cc(-n3cc(CN4CCN(C(=O)c5ccccc5Cl)CC4)nn3)c2c1 |  | 100 µg/mL (≈ 210 µM) | 3.12 µg/mL (≈ 6.54 µM) | 3.12 µg/mL (≈ 6.54 µM) | 100 µg/mL (≈ 210 µM) | 10 µg/mL (≈ 21 µM) | 3.12 µg/mL (≈ 6.54 µM) | 3.12 µg/mL (≈ 6.54 µM) | 6.25 µg/mL (≈ 13.1 µM)
4 | COc1ccc2nc(C)cc(-n3cc(CN4CCN(C(=O)c5ccccc5)CC4)nn3)c2c1 | 85% | 100 µg/mL (≈ 226 µM) | 0.8 µg/mL (≈ 1.81 µM) | 0.8 µg/mL (≈ 1.81 µM) | 100 µg/mL (≈ 226 µM) | 10 µg/mL (≈ 22.6 µM) | 0.4 µg/mL (≈ 0.904 µM) | 0.4 µg/mL (≈ 0.904 µM) | 0.4 µg/mL (≈ 0.904 µM)
5 | CO[C@H]1/C=C/O[C@@]2(C)Oc3c(C)c(O)c4c(O)c(c(/C=N/N5CCN(C)CC5)c(O)c4c3C2=O)NC(=O)/C(C)=C\C=C\[C@H](C)[C@H](O)[C@@H](C)[C@@H](O)[C@@H](C)[C@H](OC(C)=O)[C@@H]1C [RIFAMPIN] | 95% | 1.5 µg/mL (≈ 1.82 µM) |  |  | 1.5 µg/mL (≈ 1.82 µM) | 0.5 µg/mL (≈ 0.608 µM) |  |  | 
6 | COc1ccc2nc(C)cc(-n3cc(CNS(=O)(=O)c4ccc(F)cc4)nn3)c2c1 | 85% | 100 µg/mL (≈ 234 µM) | 0.4 µg/mL (≈ 0.936 µM) | 0.4 µg/mL (≈ 0.936 µM) | 100 µg/mL (≈ 234 µM) | 1 µg/mL (≈ 2.34 µM) | 3.12 µg/mL (≈ 7.3 µM) | 0.8 µg/mL (≈ 1.87 µM) | 3.12 µg/mL (≈ 7.3 µM)
7 | COc1ccc(S(=O)(=O)NCc2cn(-c3cc(C)nc4ccc(OC)cc34)nn2)cc1 | 90% | 10 µg/mL (≈ 22.8 µM) | 1.6 µg/mL (≈ 3.64 µM) | 6.25 µg/mL (≈ 14.2 µM) | 10 µg/mL (≈ 22.8 µM) | 0.625 µg/mL (≈ 1.42 µM) | 1.6 µg/mL (≈ 3.64 µM) | 1.6 µg/mL (≈ 3.64 µM) | 3.12 µg/mL (≈ 7.1 µM)
8 | COc1ccc2nc(C)cc(-n3cc(CNC(=O)c4ccccc4F)nn3)c2c1 | 90% | 100 µg/mL (≈ 255 µM) | 0.2 µg/mL (≈ 0.511 µM) | 0.8 µg/mL (≈ 2.04 µM) | 100 µg/mL (≈ 255 µM) | 1 µg/mL (≈ 2.55 µM) | 0.2 µg/mL (≈ 0.511 µM) | 0.4 µg/mL (≈ 1.02 µM) | 0.4 µg/mL (≈ 1.02 µM)
9 | O=C(O)c1cn(C2CC2)c2cc(N3CCNCC3)c(F)cc2c1=O [CIPROFLOXACIN] |  |  | 0.4 µg/mL (≈ 1.21 µM) | 1 µg/mL (≈ 3.02 µM) |  |  | 0.05 µg/mL (≈ 0.151 µM) | 0.4 µg/mL (≈ 1.21 µM) | 
10 | COc1ccc2nc(C)cc(-n3cc(CNS(=O)(=O)c4ccccc4C(F)(F)F)nn3)c2c1 | 90% | 10 µg/mL (≈ 20.9 µM) | 0.4 µg/mL (≈ 0.838 µM) | 0.8 µg/mL (≈ 1.68 µM) | 100 µg/mL (≈ 209 µM) | 1 µg/mL (≈ 2.09 µM) | 0.4 µg/mL (≈ 0.838 µM) | 0.4 µg/mL (≈ 0.838 µM) | 0.2 µg/mL (≈ 0.419 µM)
11 | COc1ccc2nc(C)cc(-n3cc(CN4CCN(C(=O)C5CCC5)CC4)nn3)c2c1 | 90% | 100 µg/mL (≈ 238 µM) | 1.6 µg/mL (≈ 3.8 µM) | 1.6 µg/mL (≈ 3.8 µM) | 100 µg/mL (≈ 238 µM) | 10 µg/mL (≈ 23.8 µM) | 3.12 µg/mL (≈ 7.42 µM) | 0.8 µg/mL (≈ 1.9 µM) | 1.6 µg/mL (≈ 3.8 µM)
12 | COc1ccc2nc(C)cc(-n3cc(CNC(=O)c4ccccc4Cl)nn3)c2c1 | 80% | 100 µg/mL (≈ 245 µM) | 3.12 µg/mL (≈ 7.65 µM) | 1.6 µg/mL (≈ 3.92 µM) | 100 µg/mL (≈ 245 µM) | 10 µg/mL (≈ 24.5 µM) | 3.12 µg/mL (≈ 7.65 µM) | 6.25 µg/mL (≈ 15.3 µM) | 3.12 µg/mL (≈ 7.65 µM)
13 | COc1ccc(C(=O)N2CCN(Cc3cn(-c4cc(C)nc5ccc(OC)cc45)nn3)CC2)cc1 | 90% | 10 µg/mL (≈ 21.2 µM) | 1.6 µg/mL (≈ 3.39 µM) | 0.8 µg/mL (≈ 1.69 µM) | 5 µg/mL (≈ 10.6 µM) | 0.625 µg/mL (≈ 1.32 µM) | 1.6 µg/mL (≈ 3.39 µM) | 3.12 µg/mL (≈ 6.6 µM) | 0.4 µg/mL (≈ 0.846 µM)
14 | COc1ccc2nc(C)cc(-n3cc(CN4CCN(C(=O)c5ccc(F)cc5)CC4)nn3)c2c1 | 90% | 10 µg/mL (≈ 21.7 µM) | 0.4 µg/mL (≈ 0.869 µM) | 0.8 µg/mL (≈ 1.74 µM) | 1 µg/mL (≈ 2.17 µM) | 1 µg/mL (≈ 2.17 µM) | 0.8 µg/mL (≈ 1.74 µM) | 1.6 µg/mL (≈ 3.47 µM) | 0.8 µg/mL (≈ 1.74 µM)
15 | COc1ccc2nc(C)cc(-n3cc(CNS(=O)(=O)c4ccccc4)nn3)c2c1 |  | 100 µg/mL (≈ 244 µM) | 6.25 µg/mL (≈ 15.3 µM) | 12.5 µg/mL (≈ 30.5 µM) | 100 µg/mL (≈ 244 µM) | 100 µg/mL (≈ 244 µM) | 6.25 µg/mL (≈ 15.3 µM) | 6.25 µg/mL (≈ 15.3 µM) | 6.25 µg/mL (≈ 15.3 µM)
